tested on: RG2; experiment: Cellular uptake in RG2 cells assessed per 10^6 cells at 0.2 MBq after 2 hrs; type: ADME, cell-based; settings: rat, rg2, 2 h
Method in brief: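 Wild-type RG2 rat glioma monolayers (5 × 10^5 cells/well, 24 h growth) were incubated at 37 °C in 0.5 mL serum-free medium with about 0.2 MBq (5 μCi) of 18F-labelled nucleoside (SA 18.5–925 GBq/μmol). After 2 h they were washed with cold PBS, trypsinized and viable cells counted by trypan blue. Gamma counts (400–1600 keV) were normalized to viable cell number and to total activity, expressed as % per 10^6 cells. Three or more experiments, each in duplicate.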

SMILES | Drug uptake [%]
O=c1[nH]c(=O)n([C@H]2C[C@H](O)[C@@H](CO)O2)cc1CCCC[18F] | 0.59
O=c1[nH]c(=O)n([C@H]2C[C@H](O)[C@@H](CO)O2)cc1CCCCC[18F] | 0.23
O=c1[nH]c(=O)n([C@@H]2O[C@H](CO)[C@@H](O)[C@@H]2F)cc1CCCC[18F] | 0.66
O=c1[nH]c(=O)n([C@H]2C[C@H](O)[C@@H](CO)O2)cc1CCC[18F] | 0.41
O=c1[nH]c(=O)n([C@@H]2O[C@H](CO)[C@@H](O)[C@@H]2F)cc1CCCCC[18F] | 0.24
O=c1[nH]c(=O)n([C@@H]2O[C@H](CO)[C@@H](O)[C@@H]2F)cc1CCC[18F] | 0.38

tested on: RG2; experiment: Cytotoxicity against RG2 cells after 72 hrs by MTT assay; type: cell-based; settings: rat, rg2, 72 h
Method in brief: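 RG2 cells were seeded at 1.5 × 10^3/well, left overnight, then exposed to drug at 0.001–1000 μmol/L in culture medium, in quadruplicate, for 72 h at 37 °C. MTT (1 mg/mL) was added for 3 h and the formazan dissolved in DMSO. Absorbance was read at 490 nm with a 650 nm reference, blank subtracted, and growth given as % of untreated control. CC50 was taken as mean of three experiments.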

SMILES | CC50 [µM]
O=c1[nH]c(=O)n([C@H]2C[C@H](O)[C@@H](CO)O2)cc1CCCF | > 450
Nc1nc(O)c2ncn(COC(CO)CO)c2n1 [GANCICLOVIR] | 377
O=c1[nH]c(=O)n([C@@H]2O[C@H](CO)[C@@H](O)[C@@H]2F)cc1CCCF | 121
O=c1[nH]c(=O)n([C@@H]2O[C@H](CO)[C@@H](O)[C@@H]2F)cc1I [FIALURIDINE] | 80
O=c1[nH]c(=O)n([C@H]2C[C@H](O)[C@@H](CO)O2)cc1CCCCF | > 800
O=c1[nH]c(=O)n([C@@H]2O[C@H](CO)[C@@H](O)[C@@H]2F)cc1CCCCF | 355
O=c1[nH]c(=O)n([C@H]2C[C@H](O)[C@@H](CO)O2)cc1CCCCCF | > 750
O=c1[nH]c(=O)n([C@@H]2O[C@H](CO)[C@@H](O)[C@@H]2F)cc1CCCCCF | > 1000

tested on: not listed separately; experiment: Inhibition of [125I]FIAU uptake in RG2TK+ cells overexpressing HSV1-tk gene; type: functional, cell-based; settings: Rattus norvegicus
Method in brief: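 HSV1-tk-expressing RG2TK+ glioma cells incubated 2 h with [125I]FIAU plus inhibitor at 0–300 μM. Cell-associated radioactivity measured. IC50 is the concentration giving 50% inhibition of [125I]FIAU uptake; mean ± S.D. of at least three experiments in duplicate.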

SMILES | IC50 [µM]
O=c1[nH]c(=O)n([C@H]2C[C@H](O)[C@@H](CO)O2)cc1CCCF | 7.6
O=c1[nH]c(=O)n([C@@H]2O[C@H](CO)[C@@H](O)[C@@H]2F)cc1CCCF | 51.2
O=c1[nH]c(=O)n([C@@H]2O[C@H](CO)[C@@H](O)[C@@H]2F)cc1I [FIALURIDINE] | 0.7
O=c1[nH]c(=O)n([C@H]2C[C@H](O)[C@@H](CO)O2)cc1CCCCF | 34.5
O=c1[nH]c(=O)n([C@@H]2O[C@H](CO)[C@@H](O)[C@@H]2F)cc1CCCCF | 23
O=c1[nH]c(=O)n([C@H]2C[C@H](O)[C@@H](CO)O2)cc1CCCCCF | 36.8
O=c1[nH]c(=O)n([C@@H]2O[C@H](CO)[C@@H](O)[C@@H]2F)cc1CCCCCF | 22.9

tested on: not listed separately; experiment: Cellular uptake in HSV1-tk gene overexpressing RG2TK+ cells assessed per 10^6 cells at 0.2 MBq after 2 hrs; type: ADME; settings: rat
Method in brief: (§1)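 RG2 rat glioma cells transduced with HSV1-tk (kept in G418 250 mg/L), 5 × 10^5 cells/well, grown 24 h, then incubated at 37 °C in serum-free medium with ~0.02 MBq [125I]FIAU or ~0.2 MBq 18F-tracer. Sampled at 5–120 min. After cold PBS washes and trypsinization, cell-bound activity was gamma counted and normalized to viable (trypan blue) cells and to total dose. Mean ± S.D., ≥3 experiments in duplicate.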

SMILES | Drug uptake [%]
O=c1[nH]c(=O)n([C@H]2C[C@H](O)[C@@H](CO)O2)cc1CCCC[18F] | 8.4
O=c1[nH]c(=O)n([C@H]2C[C@H](O)[C@@H](CO)O2)cc1CCCCC[18F] | 4.4
O=c1[nH]c(=O)n([C@@H]2O[C@H](CO)[C@@H](O)[C@@H]2F)cc1CCCC[18F] | 3.7
O=c1[nH]c(=O)n([C@H]2C[C@H](O)[C@@H](CO)O2)cc1CCC[18F] | 8.2
O=c1[nH]c(=O)n([C@@H]2O[C@H](CO)[C@@H](O)[C@@H]2F)cc1CCCCC[18F] | 1.2
O=c1[nH]c(=O)n([C@@H]2O[C@H](CO)[C@@H](O)[C@@H]2F)cc1CCC[18F] | 1.9

tested on: not listed separately; experiment: Cellular uptake in HSV1-tk gene overexpressing RG2TK+ cells assessed per 10^6 cells at 0.02 MBq after 2 hrs; type: ADME; settings: rat; method in brief: as §1

SMILES | Drug uptake [%]
O=c1[nH]c(=O)n([C@@H]2O[C@H](CO)[C@@H](O)[C@@H]2F)cc1[125I] | 29.4

tested on: not listed separately; experiment: Lipophilicity, log P at pH 7.4; type: physicochemical; settings: buffer
Method in brief: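 Radiolabelled nucleoside (20 μL in water) was partitioned between 3 g 1-octanol and 3 g 0.1 M NaH2PO4 buffer, pH 7.4. The mixture was vortexed 3 min at room temperature, then centrifuged 5 min. Weighed 0.5 g samples of each layer were gamma counted, and the octanol layer was repartitioned until values were consistent. log P was taken as the log of the ratio of cpm/g octanol to cpm/g buffer. Triplicate, repeated three times.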

SMILES | logD
O=c1[nH]c(=O)n([C@H]2C[C@H](O)[C@@H](CO)O2)cc1CCCC[18F] | -0.24
O=c1[nH]c(=O)n([C@H]2C[C@H](O)[C@@H](CO)O2)cc1CCCCC[18F] | 0.23
O=c1[nH]c(=O)n([C@@H]2O[C@H](CO)[C@@H](O)[C@@H]2F)cc1CCCC[18F] | 0.27
O=c1[nH]c(=O)n([C@@H]2O[C@H](CO)[C@@H](O)[C@H]2F)cc1/C=C/[123I] | 1.22
O=c1[nH]c(=O)n([C@H]2C[C@H](O)[C@@H](CO)O2)cc1CCC[18F] | -0.57
O=c1[nH]c(=O)n([C@@H]2O[C@H](CO)[C@@H](O)[C@@H]2F)cc1[125I] | 0.05
O=c1[nH]c(=O)n([C@@H]2O[C@H](CO)[C@@H](O)[C@@H]2F)cc1CCCCC[18F] | 0.74
O=c1[nH]c(=O)n([C@@H]2O[C@H](CO)[C@@H](O)[C@@H]2F)cc1CCC[18F] | -0.12
O=c1[nH]c(=O)n([C@@H]2O[C@H](CO)[C@@H](O)[C@@H]2F)cc1/C=C/[123I] | 1.24

tested on: RG2; experiment: Selectivity index, ratio of cellular uptake in HSV1-tk gene overexpressing RG2TK+ cells to cellular uptake in RG2 cells; type: functional, Rattus norvegicus; settings: not given
Method in brief: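 Tracer uptake measured in parallel in HSV1-tk-transduced RG2TK+ and wild-type RG2 glioma cells: 37 °C, serum-free medium, ~0.2 MBq 18F-tracer. Activity was gamma counted and normalized to viable cells and dose. The index is the average ratio of accumulation in RG2TK+ to accumulation in RG2.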

SMILES | Ratio
O=c1[nH]c(=O)n([C@H]2C[C@H](O)[C@@H](CO)O2)cc1CCCC[18F] | 14.9
O=c1[nH]c(=O)n([C@H]2C[C@H](O)[C@@H](CO)O2)cc1CCCCC[18F] | 19.9
O=c1[nH]c(=O)n([C@@H]2O[C@H](CO)[C@@H](O)[C@@H]2F)cc1CCCC[18F] | 7.8
O=c1[nH]c(=O)n([C@H]2C[C@H](O)[C@@H](CO)O2)cc1CCC[18F] | 20.5
O=c1[nH]c(=O)n([C@@H]2O[C@H](CO)[C@@H](O)[C@@H]2F)cc1[125I] | 9.9
O=c1[nH]c(=O)n([C@@H]2O[C@H](CO)[C@@H](O)[C@@H]2F)cc1CCCCC[18F] | 5.5
O=c1[nH]c(=O)n([C@@H]2O[C@H](CO)[C@@H](O)[C@@H]2F)cc1CCC[18F] | 5

tested on: not listed separately; experiment: Cytotoxicity against HSV1-tk gene overexpressing RG2TK+ cells after 72 hrs by MTT assay; type: cell-based; settings: rat
Method in brief: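 RG2TK+ cells (HSV1-tk-transduced rat glioma) seeded at 1.5 × 10^3 cells/well overnight, then exposed to drug at 0.001–1000 μmol/L in quadruplicate for 72 h at 37 °C. MTT (1 mg/mL) added for 3 h; formazan dissolved in DMSO and read at 490 nm (650 nm reference). Blanks subtracted; growth given as % of untreated control. CC50 reported as mean ± S.E.M. of three experiments in duplicate.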

SMILES | CC50 [µM]
O=c1[nH]c(=O)n([C@H]2C[C@H](O)[C@@H](CO)O2)cc1CCCF | > 1000
Nc1nc(O)c2ncn(COC(CO)CO)c2n1 [GANCICLOVIR] | 5.86
O=c1[nH]c(=O)n([C@@H]2O[C@H](CO)[C@@H](O)[C@@H]2F)cc1CCCF | 209
O=c1[nH]c(=O)n([C@@H]2O[C@H](CO)[C@@H](O)[C@@H]2F)cc1I [FIALURIDINE] | 0.79
O=c1[nH]c(=O)n([C@H]2C[C@H](O)[C@@H](CO)O2)cc1CCCCF | > 800
O=c1[nH]c(=O)n([C@@H]2O[C@H](CO)[C@@H](O)[C@@H]2F)cc1CCCCF | 346
O=c1[nH]c(=O)n([C@H]2C[C@H](O)[C@@H](CO)O2)cc1CCCCCF | > 650
O=c1[nH]c(=O)n([C@@H]2O[C@H](CO)[C@@H](O)[C@@H]2F)cc1CCCCCF | 375

tested on: RG2; experiment: Cellular uptake in RG2 cells assessed per 10^6 cells at 0.02 MBq after 2 hrs; type: ADME, cell-based; settings: rat, rg2, 2 h
Method in brief: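 Wild-type RG2 rat glioma monolayers (5 × 10^5 cells/well, grown 24 h at 37 °C in DMEM, 10% FBS) washed with warm PBS, then incubated at 37 °C in 0.5 mL serum-free medium with about 0.02 MBq [125I]FIAU (SA 2,200 Ci/mmol). After 2 h, cells were washed with cold PBS, trypsinized and counted for viability by trypan blue. Cell-associated gamma counts were normalized to viable cells and to activity added, given as % per 10^6 cells. Three or more experiments, each in duplicate.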

SMILES | Drug uptake [%]
O=c1[nH]c(=O)n([C@@H]2O[C@H](CO)[C@@H](O)[C@@H]2F)cc1[125I] | 3.4

Source: ChEMBL document CHEMBL1140131, “Synthesis and in vitro evaluation of 5-[(18)f]fluoroalkyl pyrimidine nucleosides for molecular imaging of herpes simplex virus type 1 thymidine kinase reporter gene expression” (J Med Chem, 2008)
